Mot1-301 SUMO = blocks SUMOylation pathway, rescuing yeast Mot1-301 growth | S. cerevisiae Mot1-301 growth rescue, ATP luminescence, 38.5C; percent above DMSO median, 100 means doubled | growth rescue, % at 18.8 µM | 1% of 320,000 active | AID 2716;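 active = every valid replicate shows activation above 250% relative to neutral control wells; inactive = the rest, any valid replicate at or below 250%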;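 also: OY570 slx delta 5 strain wells were the positive control but not used for scaling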
Efflux pump mplx = inhibitors of Candida antifungal efflux pumps expressed in yeast | S. cerevisiae Candida pump triplex, Nile Red efflux | inhibition, % at 10 µM | 0.44% of 330,000 active;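 active = plate passing quality check with inhibition over a set limit, or well fluorescence over plate mean plus 4 SD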;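 also: Nile Red retained in pooled yeast measured as flow cytometry median fluorescence; 0% = buffer negative control and 100% = Enniatin B positive control; higher means more Nile Red kept so more efflux inhibition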
T cruzi inh = T. cruzi replication inhibition; T. cruzi beta-gal in NIH3T3, luminescence, 90 h; inhibition, % (no concentration beside the values); 1.4% of 300,000 active;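 active = mean inhibition across valid replicates above about 55%, limit read from the data; inconclusive = mean below that limit but half or more replicates reach it; inactive = mean below it, under half of replicates reach it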;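 also: signal also drops with host cell toxicity which is not excluded here; 0% = plate median of DMSO wells and 100% = zero luminescence signal; higher percent means less beta-gal luminescence so fewer parasites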
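Assay system: NIH/3T3 host cells with β-galactosidase reporter T. cruzi; input: 5,000 host fibroblasts per well; compound: single 50 nL compound addition per well in DMSO; timing: ≥90 h infection period, 3 h prior cell attachment; measured by: GalScreen β-gal luminescence, detergent lysis, 60 min; evaluation: percent inhibition of parasite-derived β-gal signal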
WT yeast gro inh = growth inhibition of WT yeast, mitochondrial fusion screen; mitochondrial fusion phenotypic screen, WT strain; inhibition, % at 10 µM; 2.1% of 190,000 active; AID 1362; in the data active = inhibition above about 58%; tested in S. cerevisiae
Beta cell apopt = beta cell apoptosis inhibition | INS-1E cytokine-induced death, ATP luminescence, 48 h; percent of positive-control rescue, neutral wells zero | protection from apoptosis, % (concentration not given with the values) | 0.8% of 300,000 active;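 active = Every replicate reaches about 75%, or at least half do and their mean reaches it too, limit read from the data; inconclusive = At least half of replicates reach the limit but their mean does not; inactive = Under half of replicates reach the limit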;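 also: 0% = cytokine-treated negative control wells and 100% = positive control rescue; higher means more ATP so stronger rescue from cytokine killing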
CSC inhib = blocks cancer stem cells. inhibition, % at 7.5 µM. 1.1% of 300,000 active. AID 2717. cancer stem cell-like cells viability, luminescence; in the data active = inhibition above about 75%; inconclusive = no clear call, values can overlap the other calls; tested in HMLE shEcad cells
The depositor's hits bear a star. Only some compounds are listed: those with a hit (about 4.8% of all), similar ones and a draw of the others.

Results for CCOC(=O)c1c(NC(=O)COc2ccccc2F)sc2c1CC(C)(C)NC2(C)C ?
Mot1-301 SUMO: 0; Efflux pump mplx: 0; T cruzi inh: 47; CSC inhib: 45

Results for Cc1cc(C)n(CC(O)CN2c3ccccc3Sc3ccccc32)n1 (stereo unspecified) ?
Mot1-301 SUMO: 28; Efflux pump mplx: 0; T cruzi inh: 7; WT yeast gro inh: 73*; Beta cell apopt: 3; CSC inhib: 18

Results for CC(C)Cn1cnc2c(c1=O)c1nc3ccccc3nc1n2Cc1ccc2c(c1)OCO2 ?
WT yeast gro inh: 2

What do the screens show for `COc1ccc(C(N)=O)cc1NC(=O)c1cccc(F)c1`?
Mot1-301 SUMO: -20; Efflux pump mplx: 0; T cruzi inh: -11; WT yeast gro inh: 65*; Beta cell apopt: -1

Results for COc1c(OC(C)=O)ccc(/C=C/c2ccc3ccccc3n2)c1[N+](=O)[O-] ?
Mot1-301 SUMO: 13; Efflux pump mplx: 0; T cruzi inh: -28; WT yeast gro inh: 68*; Beta cell apopt: -3; CSC inhib: 68

How did O=C(O)CN1C(=O)/C(=C\c2cc(Br)ccc2OCc2ccc(Cl)cc2Cl)SC1=S do in these assays?
Mot1-301 SUMO: -5; Efflux pump mplx: 0; T cruzi inh: 1; Beta cell apopt: -4; CSC inhib: 108*

What do the screens show for `CCc1cc2c(=O)c(-c3nc4ccccc4n3C)coc2c(CN2CCCC(C)C2)c1O` (stereo unspecified)?
Mot1-301 SUMO: 35; Efflux pump mplx: 0; T cruzi inh: 11; Beta cell apopt: -3; CSC inhib: -1

What do the screens show for `COc1ccc(C(=O)c2no[n+]([O-])c2C(=O)c2ccc(OC)cc2)cc1`?
Mot1-301 SUMO: 26; Efflux pump mplx: 0; T cruzi inh: -15; WT yeast gro inh: 15; Beta cell apopt: -13; CSC inhib: -40

How did Cc1cccc(C)c1NC(=S)N(CCCN1CCCCC1)Cc1ccco1 do in these assays?
Mot1-301 SUMO: 2; Efflux pump mplx: 0; T cruzi inh: -7; WT yeast gro inh: -2; Beta cell apopt: -7; CSC inhib: 2

What do the screens show for `COc1ccccc1N1CCN(Cc2c[nH]c3ccccc23)CC1`?
Mot1-301 SUMO: -3; Efflux pump mplx: 0; T cruzi inh: 58*; CSC inhib: 5

Results for O=C(COC(=O)c1ccncc1)Nc1cccc2ccccc12 ?
Mot1-301 SUMO: 14; Efflux pump mplx: 0; Beta cell apopt: -1; CSC inhib: -6

Results for Cc1ccc(-n2nnnc2Sc2ccc(S(=O)(=O)NCCN(C)C)cc2[N+](=O)[O-])cc1 ?
Mot1-301 SUMO: -9; Efflux pump mplx: 0; T cruzi inh: 38; WT yeast gro inh: 8; Beta cell apopt: 9; CSC inhib: 99*

Results for Nc1ccc(-c2cc3ccccc3oc2=O)cc1 ?
Mot1-301 SUMO: 23; Efflux pump mplx: 0; T cruzi inh: 23; CSC inhib: 4

Results for COc1ccc(C(C(=O)NC2CCCCC2)N(C(=O)CCl)c2ccc(Cl)cc2)cc1 (stereo unspecified) ?
Mot1-301 SUMO: 86; Efflux pump mplx: 0; T cruzi inh: 56*; WT yeast gro inh: 13; Beta cell apopt: -18; CSC inhib: 10

Results for O=C(c1ccc2[nH]c(=O)c(=O)[nH]c2c1)N1CCc2ccccc21 ?
Mot1-301 SUMO: 30; Efflux pump mplx: 0; T cruzi inh: -8; Beta cell apopt: 0; CSC inhib: -13

What do the screens show for `COc1ccccc1-n1cnc2sc(-c3ccccc3)cc2c1=O`?
Mot1-301 SUMO: 66; Efflux pump mplx: 0; T cruzi inh: 4; WT yeast gro inh: 75*; Beta cell apopt: 3; CSC inhib: 8

What do the screens show for `Cc1cccc(C2(c3cccc(C)c3)CC2C(=O)Nc2ccc([N+](=O)[O-])cc2O)c1` (stereo unspecified)?
Mot1-301 SUMO: 0; Efflux pump mplx: 0; T cruzi inh: 5; WT yeast gro inh: 92*

What do the screens show for `COc1ccccc1OC(C)C(=O)Nc1ccccc1C(=O)NCc1cccnc1` (stereo unspecified)?
Mot1-301 SUMO: 131; Efflux pump mplx: 0; T cruzi inh: -7; Beta cell apopt: -1

Results for CN(C(=O)CSc1ncccc1C(=O)O)c1ccccc1 ?
Mot1-301 SUMO: 2; Efflux pump mplx: 0; T cruzi inh: 0; WT yeast gro inh: -15; Beta cell apopt: 2; CSC inhib: -14

Results for CCCC12C(=O)C(C)(C(c3ccccc3)=C1c1ccccc1)C1C(=O)N(c3ccc(C)cc3)C(=O)C12 (stereo unspecified) ?
Mot1-301 SUMO: -12; Efflux pump mplx: 0; T cruzi inh: 46; WT yeast gro inh: 20; Beta cell apopt: 105*; CSC inhib: -2

How did Cc1cccc(NC(=S)N/N=C/c2c[nH]c3ccccc23)c1 do in these assays?
Mot1-301 SUMO: 57; Efflux pump mplx: 0; T cruzi inh: 10; WT yeast gro inh: 76; Beta cell apopt: 19; CSC inhib: 79*

How did CC(OC(=O)c1ccc(-c2ccc(O)cc2)cc1)C(=O)NC1CCCCC1C (stereo unspecified) do in these assays?
Mot1-301 SUMO: 750*; Efflux pump mplx: 0; T cruzi inh: 0; Beta cell apopt: 6; CSC inhib: -1

Results for COc1ccc(C2=NOC(Cn3nc(C(=O)NCc4cccc(C(F)(F)F)c4)cc3-c3ccccc3)C2)cc1 (stereo unspecified) ?
Mot1-301 SUMO: 6; Efflux pump mplx: 0; T cruzi inh: 28; Beta cell apopt: 11; CSC inhib: -4

Results for COc1ccc(C(=O)Nc2ccccc2C(=O)N/N=C/c2ccccn2)cc1OC ?
Mot1-301 SUMO: -3; Efflux pump mplx: 0; T cruzi inh: 18; Beta cell apopt: 95*; CSC inhib: 15

How did COc1c(/C=N/Nc2nc(N3CCCCC3)nc(N3CCCCC3)n2)cccc1[N+](=O)[O-] do in these assays?
Mot1-301 SUMO: 10; Efflux pump mplx: 0; T cruzi inh: 50; WT yeast gro inh: 5; Beta cell apopt: 29; CSC inhib: -10

What do the screens show for `Cc1ccc2c(c1)S/C(=C\c1cccc[n+]1C)N2CCO`?
Mot1-301 SUMO: -7; Efflux pump mplx: 0; T cruzi inh: 46; Beta cell apopt: 32; CSC inhib: -15

What do the screens show for `O=c1cc(CN2CCN(C/C=C/c3ccccc3)CC2)c2cc(O)ccc2o1`?
Mot1-301 SUMO: 39; Efflux pump mplx: 0; T cruzi inh: 58*; WT yeast gro inh: -6; Beta cell apopt: -3

What do the screens show for `CCC1CCCCN1S(=O)(=O)c1ccc(C(=O)Nc2nnc(C3=COCCO3)o2)cc1` (stereo unspecified)?
Mot1-301 SUMO: 0; Efflux pump mplx: 0; T cruzi inh: 7; Beta cell apopt: -2; CSC inhib: 21
